Assay outcomes from PubChem BioAssay.
TCR-CD3 inh: human TCR-CD3 binding inhibition. TAMRA-labeled TCR probe fluorescence, biochemical. inhibition, % at 9.4 µM. hit rate 0.37% among 360,000. AID 651800;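 further: recombinant mutant TCR 2C K166C tagged with TAMRA read by polarization; 0% = receptor in buffer alone and 100% = receptor with positive control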
TDP2 absorb: blocks human TDP2 phosphodiesterase activity; O95551; recombinant TDP2, T5PNP hydrolysis, p-nitrophenol absorbance 415 nm; inhibition, % at 12.8 µM; hit rate 0.34% among 370,000; AID 720702;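 active means inhibition above the mean of all tested compounds plus 3 SD, set per campaign, cut at about 25% in these data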;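 further: 0% = DMSO with enzyme and 100% = buffer with substrate but no TDP2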
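Assay system: recombinant human TDP2 / Reagent: T5PNP substrate at 5 mM, a TopII-DNA adduct mimic / Measured by: epi absorbance from released p-nitrophenol / Evaluation: % inhibition relative to enzyme-containing and enzyme-free wells / Control set: enzyme-free and DMSO wells / Replicates: each compound tested once, singlicate / Schedule: enzyme reaction with compound for 2 h at 37 °C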
GSTO1 counter: GSTO1 inhibition, counter-screen for RBBP9 inhibitors. inhibition, % at 5.96 µM. hit rate 1.1% among 300,000. P78417. recombinant GSTO1, activity-based probe fluorescence polarization. AID 1974;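 active means inhibition above the campaign mean inhibition plus 3 SD, cut at about 35% in these data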;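 further: 0% = GSTO1-1 with DMSO and 100% = wells lacking GSTO1-1 enzyme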
Target sequence (P78417 whole entry, looked up): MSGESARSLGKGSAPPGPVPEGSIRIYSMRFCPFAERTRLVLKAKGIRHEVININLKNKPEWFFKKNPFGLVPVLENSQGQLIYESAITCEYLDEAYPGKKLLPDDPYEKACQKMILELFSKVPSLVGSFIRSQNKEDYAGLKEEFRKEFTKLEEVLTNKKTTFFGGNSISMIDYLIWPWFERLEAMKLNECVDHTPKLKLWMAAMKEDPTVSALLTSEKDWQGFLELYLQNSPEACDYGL
SIAE primary: human SIAE inhibition, primary screen | inhibition, % at 9.66 µM | Q9HAT2 | AID 1053197 | hit rate 0.69% among 370,000 | SIAE FP-Rh probe binding, fluorescence polarization;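 active means inhibition above a cutoff: mean of compounds within the control limits plus 3 SD of those, cut at about 17% in these data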;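 further: 0% = plate median of compound wells and 100% = probe without SIAE protein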
PAD4 FP inh: blocks human protein arginine deiminase 4; Q9UM07; recombinant PAD4, RCA probe fluorescence polarization; inhibition, % at 6.36 µM; hit rate 0.41% among 330,000; AID 485272;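 active means percent inhibition above a cutoff equal to the mean of all tested compounds plus 3 SD, cut at about 15% in these data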;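 further: 0% = PAD4 with RCA probe and DMSO and 100% = probe without PAD4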
Apaf1 inhib: inhibitors of human Apaf-1 apoptosome. reconstituted apoptosome caspase-3 activity, DEVD-Rh110 fluorescence. inhibition, % at 20 µM. hit rate 0.71% among 330,000. AID 489030; active means inhibition of at least 40% at 20 µM;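 further: plate controls were DMSO wells for no effect and DEVD-CHO caspase inhibitor wells for full effect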
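System: reconstituted apoptosome with Apaf-1, cytochrome c, caspase-9, procaspase-3, dATP; Signal: Rh110 fluorescence intensity; Schedule: 30 min compound preincubation, 50 min activation, room temperature; Reagent: cytochrome c trigger plus (Z-DEVD)2-Rh110 caspase-3 substrate.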
BSA TAMRA ctr: counter-screen for TCR-CD3 interaction inhibitors: BSA probe. inhibition, % at 9.4 µM. shares compounds with TCR-CD3 inh. AID 652035. hit rate 10% among 1,200. TAMRA-labeled BSA probe fluorescence counterscreen; in the data active means inhibition above about 23%;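 further: 0% = buffer low control and 100% = reference high control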
TCR-CD3 inh conf: TCR-CD3 interaction inhibition, confirmation; shares compounds with TCR-CD3 inh; TAMRA-labeled TCR probe fluorescence binding assay; inhibition, % at 9.4 µM; hit rate 48% among 1,200
The depositor's hits bear a star; . = no result shown. In the library only some 2.4% were active in any assay of this set; here they are far more common. Unless noted, no stated cut-off is given here; in the data, active means inhibition above about 19%; inactive means the rest.

SMILES	TCR-CD3 inh	TDP2 absorb	GSTO1 counter	SIAE primary	PAD4 FP inh	Apaf1 inhib	BSA TAMRA ctr	TCR-CD3 inh conf
O=C(NCCc1cccc(Cl)c1)c1ccc(Cl)c([N+](=O)[O-])c1	30.4*	-5.8	13.7	-7.4	0.3	0.1	3.1	0.7
CC(=O)O/N=C1\C(=O)N(Cc2ccc(C)cc2)c2ccccc21	-3.0	8.9	.	-49.6	.	8.1	.	.
O=C1/C(=C\c2cccc([N+](=O)[O-])c2O)SC(=S)N1Cc1ccccc1	82.2*	1.1	-32.2	-6.2	-72.2	.	-89.0	8.8
CCOc1ccc(NC(=O)CSC2=NCCN2)cc1	-3.4	0.0	1.6	13.4	5.0	-12.0	.	.
O=S(=O)(O)c1cc(O)c(N=Nc2ccc(O)cc2O)c2ccccc12	150.3*	16.4	.	11.5	.	.	171.4*	129.6*
N#CCC(=O)Nc1ccc(C(=O)OCC(=O)Nc2cccc(C(F)(F)F)c2)cc1	34.8*	5.4	-39.5	-74.1	-16.0	6.6	-4.8	2.5
Cc1ccc(C2C3=C(CCCC3=O)Nc3c2c(C)nn3-c2ccccn2)o1 (stereo not given)	.	.	-0.4	.	-0.2	5.1	.	.
CCN(CC)C(=O)CSCC(=O)Nc1ccccc1	0.4	-5.5	-0.5	0.5	-5.0	-24.3	.	.
COC(=O)c1c(C)[nH]c(O)c1C=Nc1ccc(C#N)cc1	40.8*	-12.5	-1.4	8.5	-0.1	2.7	2.2	5.9
COc1ccc(/C=C2\SC(=S)N(CCC(=O)Nc3cccc(O)c3)C2=O)cc1OC	2.6	0.7	-1.5	-12.8	-4.9	-7.0	.	.
CCc1ccc(N2CC(C(=O)N/N=C/c3cc([N+](=O)[O-])ccc3O)CC2=O)cc1 (stereo not given)	31.2*	-0.6	-19.8	-3.1	-2.6	6.3	-8.9	26.3*
Oc1ccc(/C=C/c2nc(-c3ccccc3O)n(-c3ccccc3)n2)cc1	46.4*	-19.5	-0.2	2.0	5.1	15.0	3.3	3.0
Nc1cc2cccnc2cc1Cl	19.2*	8.6	.	-3.4	.	.	-3.8	3.6
Cc1ccc(S(=O)(=O)N2CCC(=O)N(C(CO)C(C)C)CC2)cc1 (stereo not given)	103.4*	4.2	1.3	-4.5	0.8	-2.0	-3.0	-2.9
COC(=O)CCC(=O)OC1(C)C(=O)C2=COC(c3ccc(OC)cc3)=CC2=C(Br)C1=O (stereo not given)	.	.	20.2	.	-1.6	0.7	.	.
COc1ccc(CN2C(=O)CCC2(C)c2nnnn2Cc2ccccc2)cc1OC (stereo not given)	-7.6	-7.4	.	1.4	.	.	.	.
O=C(Nc1cccc(NC(=O)c2ccc(-c3ccc(Br)cc3)o2)c1)c1ccco1	55.8*	-5.0	-10.9	-91.2	-33.5	4.7	24.5*	44.3*
CCCNC(=O)N1C[C@H](O)COC[C@@H]2O[C@@H](CC(=O)NCCCN3CCOCC3)CC[C@H]21	6.2	8.1	.	1.2	.	.	.	.
Nn1c(-c2ccc(F)cc2)nc2ccccc2c1=O	-4.9	-1.6	1.3	-16.3	-1.9	2.4	.	.
C/C(=N\NC(=O)c1nnn(-c2nonc2N)c1-c1ccccc1)c1ccccc1O	48.7*	-19.3	-1.7	-0.1	-3.9	2.8	-6.8	29.9*
Cc1c(NC(=S)N/N=C/c2cc([N+](=O)[O-])ccc2O)c(=O)n(-c2ccccc2)n1C	31.7*	-5.6	22.7	11.7	1.0	-9.1	-4.8	30.9*
COc1ccc(N2CCN(C(=O)CSc3nnc(-c4ccc5[nH]c(C)c(C)c5c4)o3)CC2)cc1	-2.5	9.2	-2.4	4.0	0.8	3.9	.	.
O=C(NN=Cc1ccc(O)cc1)C(=O)NN=Cc1ccc(O)cc1	8.1	-4.2	.	-2.0	.	.	.	.
COc1cc(C(CCN2CCCC2)c2c(OC)cc(OC)c3c(C)cc(=O)oc23)cc(OC)c1OC (stereo not given)	2.3	9.6	9.2	5.4	1.1	2.3	.	.
CCc1ccc(N2CC(C(=O)N/N=C/c3ccccc3OC)CC2=O)cc1 (stereo not given)	-7.5	-2.2	2.1	7.8	-1.9	8.7	.	.
CCCC(=O)N1CCCC1(C)C(=O)Nc1ccc(OC(F)F)cc1 (stereo not given)	1.1	-7.2	.	-5.5	.	.	.	.
